From the RNAGym collection of RNA variant scans (doi:10.1126/science.aae0568)
Fewer inactive variants are shown than the library holds.

B1: tRNA (parent)
chain: GUUCCGUUGGCGUAAUGGUAACGCGUCUCCCUCCUAAGGAGAAGACUGCGGGUUCGAGUCCCGUACGGAACG

Variants of: B1
Experiment: yeast fitness relative to wild type (ratio to wild type); higher = fitter; tRNA-Arg(CCU), competitive growth, 37 C, YPD
Summary of the method: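 Variants of the tRNA-Arg(CCU) gene, chemically synthesised with a 3% per-site mutation rate at 69 sites, were placed at the native genomic locus in Saccharomyces cerevisiae. The pooled strains were competed in YPD at 37°C for 24 hours in six parallel replicates. Gene amplicons from the start population and from each end population were read by 100-nucleotide paired-end sequencing. Darwinian fitness relative to wild type came from changes in genotype frequencies; genotypes needed ≥ 100 starting reads, and estimates < 0.5 were set to 0.5.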

Variant | yeast fitness
U3G A15C C30G C33G A37C | 0.795
C4A A14C U19A A69C | 0.53
C4A A15G C33U C62U | ≤ 0.5
U3G G17A C30U A57U | ≤ 0.5
U3G G50A | 0.817
U3G G17C C62U | ≤ 0.5
C4A A15C A69C | ≤ 0.5
U3G A45G C49G | 0.633
C4A A14G C30G A45G G52A | 0.609
C4A A14U A20C U28G C61U C62A | ≤ 0.5
U3G C31G A43C G52A | 0.595
U3G C29A U35G G51A | ≤ 0.5
C4A A14C G38A U59G | ≤ 0.5
U3G C11U A40U | 0.529
U3G C5A | 0.779
U3G C4U U35A G58A G67U | ≤ 0.5
U3G C46A A57U A69U | ≤ 0.5
U3G A43C G48A A70C | 0.617
U3C U28A | 0.832
U3G C5U U26A G38A C55A C66U | 0.568
U3G U13C C22A | 0.656
U3G U13G A14C G39C G41A C60G C61U C62G A65U | 0.543
C4A A15C C60U U64A C66A G68A A69G | ≤ 0.5
U3G C5U U32C G41C C49U G67A | ≤ 0.5

Variant | yeast fitness
U3C U53C | 0.78
U3G G18A A69U | ≤ 0.5
U3C U26G G63A | ≤ 0.5
U3C U32A G41A C46U | ≤ 0.5
U3G C5G G10A C30A C31G U47G C49A C60U G67A | ≤ 0.5
U3C U28A C55G | ≤ 0.5
U3G A45C A69U | 1.08
U3G C4G G6C C29A A36C G52C G56A | ≤ 0.5
U3G A36G A43G | 0.735
U3G G12A | 0.682
U3G U53A | 0.662
U3G U13C C22A G25C C33U A69C | ≤ 0.5
U3G C22G C29A | ≤ 0.5
U3G U8C C62A | ≤ 0.5
C4A A15C A20C | ≤ 0.5
U3G C4G G6C C29A A36C G52C U64C | ≤ 0.5
U3G A14C | 0.773
U3G A14U | 0.629
C4A A14U A20C U28G A70C | ≤ 0.5
U3G A21G G38C C49U A69C | ≤ 0.5
U3G C11A U13C C33A A42U C55A | ≤ 0.5
U3G U8A G18C C29G A36C | ≤ 0.5
U3G G17C C61A | 0.61
U3G U26A U28G A45C U54C G67A A69U | ≤ 0.5

Variant | yeast fitness
U3G G17A C24A C34A C46G | ≤ 0.5
U3G G17A | 0.665
U3G U13C A14U C29A | 0.672
U3G U16G U28C A57U | ≤ 0.5
U3G G18A G41A A45U | ≤ 0.5
U3G A14U C29U A37G | ≤ 0.5
U3G U8C C33U U54C C66A | ≤ 0.5
U3G A14G G39C | ≤ 0.5
C4A A14U C34U | 0.763
U3C U28G G39C | ≤ 0.5
U3G A36C A45C G58A G68C | ≤ 0.5
U3G U13C C33A A42U C55A | 0.585
U3G A42C | 0.754
U3G A42U | 0.758
U3G C46U C49U | 0.698
U3G A42C G67C | ≤ 0.5
C4A A14U A20C U28G C62A | ≤ 0.5
U3G C24U C34U A40G C55G | ≤ 0.5
C4A A15C U35A C49A | 0.545
U3G C27A C61A C62U | ≤ 0.5
U3G A21G C62U | 0.538
U3G A15G C24G G44A G50A C55U | ≤ 0.5
U3G C27A A65U | ≤ 0.5
U3G C11A G52A C66G G68C | ≤ 0.5

Variant | yeast fitness
U3G A45C U54C A69U | 0.793
U3G C31U C34U C46G | ≤ 0.5
U3G U47A G68C | ≤ 0.5
U3G A15G G23A U47C | ≤ 0.5
C4A A15G A40G U64A | ≤ 0.5
U3C U64C | 1.04
U3C U64A | 0.792
U3C U47C C49U G51A | ≤ 0.5
U3G A21G C31G C33U A43U G56A A69U | ≤ 0.5
U3G C31U C49U G50A | ≤ 0.5
U3G G56A | 0.898
U3G A14C A42U G44C | 0.578
U3G U8C G58A | 0.763
U3G U53C C66U A69U | 0.548
U3G C5U G23C C34G C55G A70C | ≤ 0.5
U3G A43G U47A C49A | 0.535
U3G C30U G48C G68C | 0.526
U3C U54G | 0.536
U3C U54A | 0.676
U3C U54C | 0.873
U3G A37C A42U A43G G58C C62U | ≤ 0.5
U3G A57G | 0.908
C4A A15C U35G | ≤ 0.5
U3G A20C A21G | 0.798

Variant | yeast fitness
U3G C27G U35C | ≤ 0.5
U3G G41A | 0.748
U3G G18C G44A | ≤ 0.5
U3G C11U C55G | ≤ 0.5
C4A A14U A20C U28G | 0.588
U3C U28A C34U G41C G51A U53A U59C A70U | ≤ 0.5
U3G C30A C31G | 0.669
U3G U16C G39C A45C C49G A69U | ≤ 0.5
U3G U16C G39C A45C C49G | ≤ 0.5
U3G C11U C22A | ≤ 0.5
U3G A65G | 1.1
C4A A15U G18C G56C G67A | ≤ 0.5
U3G C66U A70U | 0.534
C4A A14U A20C U28G C66U | 0.557
U3C U26G C33A C61U | ≤ 0.5
U3G A15G A21U C24U U35C G38A | ≤ 0.5
U3G G48C G67A | 0.683
C4A A15G G17A A21C U28A A40U | ≤ 0.5
U3G G25A C27G G50C | 0.537
U3G C5A A20G A70U | ≤ 0.5
U3G A43G C55A | 0.536
C4A A14U A20C U28G U32A | ≤ 0.5
U3C U28A C34U U47C C60U | ≤ 0.5
U3G C4G C22U C29U A65G | ≤ 0.5

Variant | yeast fitness
U3G C4A G12A C29A C30G C62A A69C | ≤ 0.5
U3G G25A A45U C62A | ≤ 0.5
U3G A43G A45U | 0.539
U3G A43U U53C U54A A57C A65C | ≤ 0.5
C4A A14U A20C U28G G63U A69C | ≤ 0.5
U3G C22A | 0.682
U3G U35A | 0.533
U3G A36G | 0.977
U3G A36U | 0.598
U3G G9C C33G G63A | 0.606
C4A A14C C27A | ≤ 0.5
C4A A15U C61A | 0.78
C4A A14C C24U G25A C34A | 0.571
C4A A14G C30G A45G G52A G63A | ≤ 0.5
U3G A15U U35C | ≤ 0.5
C4A A14C A21C C22U C24U C29U U53C | 0.568
C4A A14U A20C U28G C49U | ≤ 0.5
U3G U8A U26G G38C A40C U53C | 0.566
U3G U8A C31A C55U | ≤ 0.5
C4A A15U A42G C61U | ≤ 0.5
U3G C22U A57G C60A A65U | 0.63
U3G A45C A70U | 0.857
U3G U8C A45G | 0.702
U3G G67C | 0.825

Variant | yeast fitness
C4A A14G C24U U32G A43G C66U | 0.573
U3G U7A G9A U28C A40U | ≤ 0.5
U3G A37C A40G U47C | ≤ 0.5
U3G C60U | 0.66
U3G C60G | 0.577
U3G G48A A69U | 0.638
U3G C4A A40U U54C | ≤ 0.5
U3G U59A | 0.793
U3G C5G U19C | ≤ 0.5
U3G A21C C46U | 0.505
U3G C24G C49U C55G G58A | ≤ 0.5
C4A A15U G18C G56C | ≤ 0.5
U3G G18A C60G | 0.538
U3G C4U A15G C24G C55U | ≤ 0.5
U3G G68U | 0.808
U3G C11U A45U | 0.559
U3G A37U | 0.683
C4A A15U G48A | 0.559
U3G G12A C27A C29G U53A C60A A69C | ≤ 0.5
U3G G18A C30G G41U C49G | ≤ 0.5
U3C U47G U64A | ≤ 0.5
U3G C4A C11G C31G | 0.533
U3G C49G | 0.809
